{
  "source": "ChEMBL document CHEMBL4680082",
  "about": "(J Med Chem, 2016)",
  "key": {"[1]": {"target": "T1, 5-hydroxytryptamine receptor 2C (Homo sapiens, UniProt P28335)", "T1 sequence (P28335 whole entry)": "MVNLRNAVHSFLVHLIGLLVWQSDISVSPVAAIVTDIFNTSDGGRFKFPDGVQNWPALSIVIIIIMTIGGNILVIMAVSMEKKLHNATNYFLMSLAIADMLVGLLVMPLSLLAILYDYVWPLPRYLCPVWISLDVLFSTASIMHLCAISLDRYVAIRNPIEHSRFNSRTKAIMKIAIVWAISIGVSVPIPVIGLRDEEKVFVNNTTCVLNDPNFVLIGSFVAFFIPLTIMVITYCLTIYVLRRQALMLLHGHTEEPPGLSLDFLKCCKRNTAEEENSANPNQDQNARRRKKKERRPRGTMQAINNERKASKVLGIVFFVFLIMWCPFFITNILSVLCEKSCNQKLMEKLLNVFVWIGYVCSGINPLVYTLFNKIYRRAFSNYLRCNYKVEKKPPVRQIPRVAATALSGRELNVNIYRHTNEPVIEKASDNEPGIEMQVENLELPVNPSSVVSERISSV", "test": "Agonist activity at human 5-HT2C INI receptor expressed in human HEK293 cells assessed as induction of beta-arrestin-2 recruitment incubated for 20 hrs by Tango assay", "format": "cell-based", "how_it_was_run": "(§1)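 Tango assay in HTLA cells (HEK line expressing TEV-fused β-arrestin-2 and tTA-driven luciferase) transfected with 5-HT2C INI–tTA fusion carrying a TEV site. Cells were stimulated with the same dilutions used for FLIPR, 20 h at 37 °C and 5% CO2, then lysed with Bright-Glo for 20 min at room temperature and read by luminescence. Data normalized to % 5-HT and fitted sigmoidally; n = 3 in triplicate. Bias from log(Emax/EC50).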"}, "[2]": {"target": "T2, 5-hydroxytryptamine receptor 2C (Homo sapiens) (UniProt P28335)", "T2 sequence (whole entry)": "T1 sequence (P28335 whole entry)", "test": "Induction of Gq-mediated receptor desensitization at human 5-HT2C INI receptor expressed in human Flp-In-293 cells assessed as reduction in Emax for [3H]myo-inositol accumulation at 1 uM after 20 hrs", "format": "functional, cell-based", "details": "filed as partial agonist", "how_it_was_run": "(§2)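 PI hydrolysis: Flp-In-293 5-HT2C INI cells, 25,000/well, labelled 16-18 h with [3H]-myo-inositol (2 µCi/well) in inositol-free DMEM, washed. Drug (1 µM) in HBSS/HEPES pH 7.4 buffer for the indicated times (5 min to 40 h). LiCl (15 mM final) added 2 h before lysis with cold 50 mM formic acid at 4 °C overnight. [3H]-inositol phosphates captured on yttrium silicate beads and counted as CPM.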"}, "[3]": {"target": "T2, 5-hydroxytryptamine receptor 2C (Homo sapiens)", "test": "Induction of Gq-mediated receptor desensitization at human 5-HT2C INI receptor expressed in human Flp-In-293 cells assessed as reduction in Emax for additional 5-HT-stimulated calcium flux at <1 uM pre-incubated for 30 mins followed by drug wash out (3 times) by Fluo-4 direct dye based FLIPR assay", "format": "functional, cell-based", "details": "dose microM <1, time 30.0 min"}, "[4]": {"target": "T2, 5-hydroxytryptamine receptor 2C (Homo sapiens)", "test": "Agonist activity at human 5-HT2C INI receptor expressed in human Flp-In-293 cells assessed as increase in [3H]myo-inositol accumulation at 1 uM measured up to 5 hrs", "format": "functional, cell-based", "details": "filed as partial agonist, time hrs <=5", "how_it_was_run": "as §2"}, "[5]": {"target": "T3, 5-hydroxytryptamine receptor 2A (Homo sapiens, UniProt P28223)", "T3 sequence (P28223 whole entry)": "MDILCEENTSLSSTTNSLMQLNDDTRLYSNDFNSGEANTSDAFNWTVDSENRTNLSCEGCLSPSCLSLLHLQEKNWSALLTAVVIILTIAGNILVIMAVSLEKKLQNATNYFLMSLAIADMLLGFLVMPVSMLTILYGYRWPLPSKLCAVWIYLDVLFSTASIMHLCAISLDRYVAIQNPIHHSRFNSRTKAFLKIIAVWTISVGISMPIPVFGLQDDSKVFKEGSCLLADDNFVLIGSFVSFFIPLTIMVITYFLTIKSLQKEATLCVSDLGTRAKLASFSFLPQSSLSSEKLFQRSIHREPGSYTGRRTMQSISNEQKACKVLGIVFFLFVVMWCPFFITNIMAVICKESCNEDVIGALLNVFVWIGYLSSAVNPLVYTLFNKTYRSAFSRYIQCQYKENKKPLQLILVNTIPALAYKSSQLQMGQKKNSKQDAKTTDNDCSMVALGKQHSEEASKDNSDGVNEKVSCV", "test": "Agonist activity at human 5-HT2A receptor expressed in human Flp-In-293 cells assessed as induction of calcium flux incubated for 1 hr by Fluo-4 direct dye based FLIPR assay relative to 5-HT", "format": "functional, cell-based", "details": "filed as agonist"}, "[6]": {"target": "T2, 5-hydroxytryptamine receptor 2C (Homo sapiens)", "test": "Agonist activity at human 5-HT2C receptor expressed in human Flp-In-293 cells assessed as induction of calcium flux incubated for 1 hr by Fluo-4 direct dye based FLIPR assay relative to 5-HT", "format": "functional, cell-based", "details": "filed as partial agonist"}, "[7]": {"target": "T2, 5-hydroxytryptamine receptor 2C (Homo sapiens)", "test": "Agonist activity at human 5-HT2C INI receptor expressed in human Flp-In-293 cells assessed as increase in [3H]myo-inositol accumulation at 1 uM after 90 mins", "format": "functional, cell-based", "details": "filed as partial agonist", "how_it_was_run": "as §2"}, "[8]": {"target": "T2, 5-hydroxytryptamine receptor 2C (Homo sapiens)", "test": "Agonist activity at human 5-HT2C INI receptor expressed in human Flp-In-293 cells assessed as induction of calcium flux incubated for 1 hr by Fluo-4 direct dye based FLIPR assay relative to 5-HT", "format": "functional, cell-based", "how_it_was_run": "(§3)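 Calcium flux in Flp-In-293 cells stably expressing the human 5-HT2C INI isoform, Fluo-4 Direct loading for 1 h at 37 °C. Drug dilutions identical to those in the parallel Tango assay, 300 s read at 1 read/s, normalized to % 5-HT. Triplicate, mean ± SEM (n = 3). Bias factors were calculated from change in relative activity, log(Emax/EC50).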"}, "[9]": {"target": "T4, 5-hydroxytryptamine receptor 2B (Homo sapiens, UniProt P41595)", "T4 sequence (P41595 whole entry)": "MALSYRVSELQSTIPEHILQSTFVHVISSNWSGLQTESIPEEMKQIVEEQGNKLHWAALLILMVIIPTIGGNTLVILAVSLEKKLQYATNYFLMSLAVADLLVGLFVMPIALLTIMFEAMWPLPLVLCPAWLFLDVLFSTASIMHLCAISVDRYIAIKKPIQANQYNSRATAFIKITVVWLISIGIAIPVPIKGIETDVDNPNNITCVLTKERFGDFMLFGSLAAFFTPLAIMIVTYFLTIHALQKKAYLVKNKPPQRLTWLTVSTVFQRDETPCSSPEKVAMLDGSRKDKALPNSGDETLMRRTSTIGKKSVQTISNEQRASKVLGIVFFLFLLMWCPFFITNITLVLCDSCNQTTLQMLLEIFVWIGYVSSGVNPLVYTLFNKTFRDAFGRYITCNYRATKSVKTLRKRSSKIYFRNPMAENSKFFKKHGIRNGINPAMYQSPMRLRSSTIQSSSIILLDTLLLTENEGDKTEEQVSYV"}, "[10]": {"target": "T1, 5-hydroxytryptamine receptor 2C", "test": "Agonist activity at human 5-HT2C INI receptor expressed in human Flp-In-293 cells assessed as induction of calcium flux incubated for 1 hr by Fluo-4 direct dye based FLIPR assay", "format": "functional, cell-based", "how_it_was_run": "as §3"}, "[11]": {"target": "T4, 5-hydroxytryptamine receptor 2B", "test": "Agonist activity at human 5-HT2B receptor expressed in human Flp-In-293 cells assessed as induction of calcium flux incubated for 1 hr by Fluo-4 direct dye based FLIPR assay relative to 5-HT", "format": "functional, cell-based", "details": "filed as agonist"}, "[12]": {"target": "T2, 5-hydroxytryptamine receptor 2C (Homo sapiens)", "test": "Agonist activity at human 5-HT2C INI receptor expressed in human HEK293 cells assessed as induction of beta-arrestin-2 recruitment incubated for 20 hrs by Tango assay relative to 5HT", "format": "cell-based", "how_it_was_run": "as §1"}, "[13]": {"target": "T1, 5-hydroxytryptamine receptor 2C"}, "[14]": {"target": "T2, 5-hydroxytryptamine receptor 2C (Homo sapiens)", "test": "Agonist activity at human 5-HT2C INI receptor expressed in human Flp-In-293 cells assessed as increase in [3H]myo-inositol accumulation at 1 uM after 30 hrs", "format": "functional, cell-based", "details": "filed as partial agonist", "how_it_was_run": "as §2"}, "[15]": {"target": "T3, 5-hydroxytryptamine receptor 2A"}, "[16]": {"target": "T2, 5-hydroxytryptamine receptor 2C (Homo sapiens)", "test": "Agonist activity at human 5-HT2C INI receptor expressed in human Flp-In-293 cells assessed as increase in [3H]myo-inositol accumulation at 1 uM after 5 mins", "format": "functional, cell-based", "details": "filed as partial agonist", "how_it_was_run": "as §2"}, "[17]": {"target": "T2, 5-hydroxytryptamine receptor 2C (Homo sapiens)", "test": "Agonist activity at human 5-HT2C INI receptor expressed in human Flp-In-293 cells assessed as induction of calcium flux by measuring log (Emax/EC50) incubated for 1 hr by Fluo-4 direct dye based FLIPR assay", "format": "functional, cell-based", "how_it_was_run": "as §3"}, "[18]": {"target": "T2, 5-hydroxytryptamine receptor 2C (Homo sapiens)", "test": "Bias factor, ratio of log(Emax/EC50) of lorcaserin to test compound for agonist activity at human 5-HT2C INI receptor expressed in human Flp-In-293 cells assessed as induction of calcium flux incubated for 1 hr by Fluo-4 direct dye based FLIPR assay", "format": "functional, cell-based", "how_it_was_run": "as §3"}, "[19]": {"target": "T2, 5-hydroxytryptamine receptor 2C (Homo sapiens)", "test": "Bias factor, ratio of log(Emax/EC50) of lorcaserin to test compound for agonist activity at human 5-HT2C INI receptor expressed in human HEK293 cells assessed as induction of beta-arrestin-2 recruitment incubated for 20 hrs by Tango assay", "format": "cell-based", "how_it_was_run": "as §1"}, "[20]": {"target": "T2, 5-hydroxytryptamine receptor 2C (Homo sapiens)", "test": "Agonist activity at human 5-HT2C INI receptor expressed in human HEK293 cells assessed as induction of beta-arrestin-2 recruitment by measuring log (Emax/EC50) incubated for 20 hrs by Tango assay relative to 5HT", "format": "cell-based", "how_it_was_run": "as §1"}},
  "note": "“And” between values parts separate entries of the source, which are not always exact repeats. Equal entries are not always repeated. The source made the active and inactive calls. No cut-off for these calls is given here.",
  "data": [
    {"smiles": "NC[C@H]1C[C@@H]1c1c(OCCF)ccc2occc12", "values": [
      {"measurement": "EC50", "setting": "[1]; read-out: EC50", "result": 25, "unit": "nM"},
      {"measurement": "Activity", "setting": "[2]", "result": "Active"},
      {"measurement": "Activity", "setting": "[3]", "result": "inactive"},
      {"measurement": "Activity", "setting": "[4]", "result": "Active"},
      {"measurement": "Emax", "setting": "[5]", "result": 98, "unit": "%"},
      {"measurement": "Emax", "setting": "[6]", "result": 97, "unit": "%"},
      {"measurement": "Activity", "setting": "[7]", "result": "Active"},
      {"measurement": "Emax", "setting": "[8]; filed as partial agonist", "result": 94, "unit": "%"},
      {"measurement": "EC50", "setting": "[9]", "result": 46, "unit": "nM"},
      {"measurement": "EC50", "setting": "[10]", "result": 1.2, "unit": "nM"},
      {"measurement": "Emax", "setting": "[11]", "result": 103, "unit": "%"},
      {"measurement": "Emax", "setting": "[12]", "result": 28, "unit": "%"},
      {"measurement": "EC50", "setting": "[13]", "result": "0.603 nM and 0.59 nM"},
      {"measurement": "Activity", "setting": "[14]", "result": "Dose-dependent effect"},
      {"measurement": "EC50", "setting": "[15]", "result": 22, "unit": "nM"},
      {"measurement": "Activity", "setting": "[16]", "result": "Active"}
    ]},
    {"smiles": "C[C@H](N)Cn1ccc2cc(F)c(Cl)cc21", "values": [
      {"measurement": "log(ratio)", "setting": "[17]", "result": 8.65},
      {"measurement": "EC50", "setting": "[1]; read-out: EC50", "result": 10, "unit": "nM"},
      {"measurement": "EC50", "setting": "[1]; read-out: pEC50 (converted)", "result": 10.7, "unit": "nM"},
      {"measurement": "Ratio", "setting": "[18]", "result": 0.3},
      {"measurement": "Emax", "setting": "[8]; filed as agonist", "result": 99, "unit": "%"},
      {"measurement": "Ratio", "setting": "[19]", "result": 3.3},
      {"measurement": "EC50", "setting": "[10]", "result": 2.2, "unit": "nM"},
      {"measurement": "Emax", "setting": "[12]; filed as agonist", "result": 87, "unit": "%"},
      {"measurement": "log(ratio)", "setting": "[20]", "result": 7.94}
    ]}
  ]
}
